Data on one molecule can be found in ChEMBL document CHEMBL2417530, “Coumarin derivatives protect against ischemic brain injury in rats” (Eur J Med Chem, 2013).

Data set [1] in a line: Clearance in Sprague-Dawley rat plasma at 2 x 10^-5 mol/kg, iv by LC-MS analysis. In kind it is ADME, organism-based. Particulars: 2e-05 mol/kg; call rule not given here. In short, it runs like this: (§1)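 Male Sprague-Dawley rats (260-280 g, n = 4) given a single iv dose of 6 mg/kg. Blood was taken from the jugular vein into heparin tubes under ether, and plasma was spun out and stored at -70 °C. After saline perfusion, cortex was homogenized in 2 volumes of water. Samples were precipitated with acetonitrile with internal standard added and quantified by LC-MS against a weighted linear calibration.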

A further data set concerns Plasma. In words: Drug uptake in Sprague-Dawley rat plasma at 2 x 10^-5 mol/kg, iv measured at 60 mins by LC-MS analysis. In kind it is ADME, organism-based. Particulars: in vivo, 1 h. In short, it runs like this: as §1
The subject of data set [2] is Rattus norvegicus. Briefly: In vivo neuroprotective activity in Sprague-Dawley rat transient middle cerebral artery occlusion model assessed as reduction of infarct size at 3 mg/kg, iv measured 24 hrs post reperfusion by TTC staining assay relative to vehicle-treated control. Set-up: scale not given: the % may be the effect or the level left. In kind it is functional. In short, it runs like this: (§2)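 Male Sprague-Dawley rats, 7 weeks, 260–280 g, under 10% chloral hydrate ip. Right MCA occluded 60 min by tip-burned 4-0 nylon thread via common carotid, then reperfused. Saline or drug given iv at reperfusion, ethanol as cosolvent. Killed 24 h later; six 2 mm slices in 1% TTC in PBS, 37 °C, 30 min. Infarct area traced as % of total area; n = 12.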

Data set [3] can be described thus: Tmax in Sprague-Dawley rat plasma at 2 x 10^-5 mol/kg, iv by LC-MS analysis. The format is ADME, organism-based. Particulars: 2e-05 mol/kg. In short, it runs like this: as §1
Data set [4] in a line: Volume of distribution in Sprague-Dawley rat plasma at 2 x 10^-5 mol/kg, iv by LC-MS analysis. The format is ADME, organism-based. Conditions: 2e-05 mol/kg. The method, boiled down: as §1
Data set [5] is described as follows: Tmax in Sprague-Dawley rat cortex at 2 x 10^-5 mol/kg, iv by LC-MS analysis. The format is ADME, organism-based. Conditions: 2e-05 mol/kg. In short, it runs like this:
as §1

Data set [6] has as its system Rattus norvegicus. Briefly: In vivo neuroprotective activity in Sprague-Dawley rat transient middle cerebral artery occlusion model assessed as reduction of infarct size at 6 mg/kg, iv measured 24 hrs post reperfusion by TTC staining assay relative to vehicle-treated control. The format is functional. The arrangement: scale not given: the % may be the effect or the level left. The method, boiled down: as §2

A further data set concerns PC-12. In words: Neuroprotective activity in rat PC12 cells assessed as attenuation of oxygen-glucose deprivation-induced cellular damage at 10 uM by MTT assay relative to control. The format is functional. The method, boiled down:
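PC12 cells were seeded at 5×10^3/well for 24 h. OGD insult was low-glucose medium plus 5 mM sodium dithionite for 24 h, given together with 10 µM compound. MTT (5 mg/mL) was added for 4 h and absorbance read at 570 nm. Viability was expressed as % of full-medium control; n = 3.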
(In general: Formazan colour is commonly taken as a measure of viable cells.)

Data set [7] in a line: Terminal half life in Sprague-Dawley rat cortex at 2 x 10^-5 mol/kg, iv by LC-MS analysis. The format is ADME, organism-based. Conditions: 2e-05 mol/kg, read-out: beta t1/2. The method, boiled down: as §1
Data set [8] deals with Rattus norvegicus. In words: In vivo neuroprotective activity in iv dosed Sprague-Dawley rat transient middle cerebral artery occlusion model assessed as reduction of infarct size measured 24 hrs post reperfusion by TTC staining assay. The format is functional, organism-based. The method, boiled down:
as §2

For the molecule `COc1cc(O)cc2oc(=O)c(N3CCN(C)CC3)c(C)c12`, in data set [1], the clearance came to 9 mL/min. Also, the Drug uptake entry in the data set with Plasma is listed as “Not Active”. Also, the Activity with Rattus norvegicus [2] was 20.36%; in the data set with Rattus norvegicus [6] it was 18.89%; with PC-12, 66%; in the data set on Rattus norvegicus [8], “Dose-dependent effect”. Besides, the Tmax in [3] and in [5] was 2 min in each case. This molecule registered a Vd in data set [4] of 0.084 L. In addition, the half-life in [7] was determined as 15.5 min.

By clearance is commonly meant a measure of how efficiently the substance is removed, as volume per time. What is called Tmax is the time from dosing to the highest level. What is called Vd is a proportionality between amount in the body and measured concentration, not a real space.
